Our source for the Activity values is ChEMBL document CHEMBL4706573, “Synthesis and evaluation of thiophene based small molecules as potent inhibitors of Mycobacterium tuberculosis” (Eur J Med Chem, 2020).

Structures are written as SMILES. Activity calls are given as the source filed them. No cut-off for these calls is given here.

The assay relates to Mycobacterium tuberculosis. The experiment in a line: Antimycobacterial activity against INH-resistant Mycobacterium tuberculosis mc2497 after 10 to 14 days. The assay is classed as functional, organism-based. To be noted: time 10-14 day. In short, it runs like this:
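MIC99 determined in whole cells, tested in triplicate with INH as the positive control. Strains were wild-type, pMV306, pMV306-pks13 and INH-resistant mc2 497. Susceptibility was scored relative to the parental strain: S where the MIC99 was at most 2x the parental MIC99.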

For the compound `CCOC(=O)c1cc(-c2ccccc2)sc1NC(=O)CBr`, the result was inactive.
As for `CO[C@H]1/C=C/O[C@@]2(C)Oc3c(C)c(O)c4c(O)c(c(/C=N/N5CCN(C)CC5)c(O)c4c3C2=O)NC(=O)/C(C)=C\C=C\[C@H](C)[C@H](O)[C@@H](C)[C@@H](O)[C@@H](C)[C@H](OC(C)=O)[C@@H]1C` [RIFAMPIN], the result was Active.
For the compound `COC(=O)c1cc(-c2cc(F)cc(F)c2)sc1NC(=O)CCl`, the result was inactive.
Next, `COC(=O)c1ccsc1NC(=O)CCl`: “inactive”; `NNC(=O)c1ccncc1` [ISONIAZID]: “inactive”; `COC(=O)c1cc(-c2cc3ccccc3s2)sc1NC(=O)CCl`: “inactive”.
With `COC(=O)c1cc(-c2ccc(C(F)(F)F)cc2)sc1NC(=O)CCl` the entry was “inactive”; with `COC(=O)c1cc(-c2ccc(F)cc2)sc1NC(=O)CCl`, “inactive”.
In the case of `COC(=O)c1cc(-c2cccc(F)c2)sc1NC(=O)CCl`, the outcome was inactive.
As for `COC(=O)c1cc(-c2ccccc2)sc1NC(=O)CCl`, the outcome was inactive.
